What was measured:
[1] = target: 3',5'-cyclic-AMP phosphodiesterase 4B (Homo sapiens, UniProt Q07343); assay: Inhibition of human recombinant PDE4B expressed insect sf9 cells by radiometric assay
Method in brief: (§1)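 Human recombinant PDEs expressed in Sf9 cells, except PDE6 purified from bovine retina. Radiometric two-step method, modified from Thompson and Appleman. Five concentrations in duplicate, starting at 30 μM with 1:10 serial dilution, 1% final DMSO.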

[2] = Stability in human hepatocytes assessed as parent compound remaining at 10 uM after 60 mins by LC-MS/MS analysis; type: ADME, cell-based, Hepatocyte; details: read-out: Stability
Method in brief: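 Pooled mixed-sex cryopreserved human hepatocytes (1 million cells/mL) in Leibovitz L-15 at 37 °C, compound at 10 μM in duplicate. Sampled at 0 and 60 min. Protein-free supernatant evaporated under nitrogen, reconstituted in mobile phase and analysed by LC−MS/MS. Cell-free medium incubation for 60 min as control.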

[3] = target: Dual 3',5'-cyclic-AMP and -GMP phosphodiesterase 11A (Homo sapiens, UniProt Q9HCR9); assay: Inhibition of human recombinant PDE11A4 expressed insect sf9 cells by radiometric assay; method in brief: as §1
Rattus norvegicus = assay: Anti-inflammatory activity in OVA-induced airway inflammation Brown Norway rat model assessed inhibition of eosinophils recruitment in bronchoalveolar lavage fluid administered intratracheally as powder formulation 2 hrs before aerosolized OVA challenge measured at 24 hrs post aerosolized OVA challenge; type: functional; details: for ED50: inhaled or nasal
Method in brief: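 Male Brown Norway rats sensitized i.p. with OVA (1 mg/rat) plus Al(OH)3 (100 mg/rat) in saline on 3 consecutive days. Challenged 2–3 weeks later with nose-only 1% OVA aerosol for 30 min. Lactose-blended dry powder (10 mg/kg total powder) insufflated intratracheally; dose taken from needle weight difference. BAL with 3 × 4 mL HBSS/EDTA/HEPES at 24 h; total and differential counts by automated counter. ED50 from fitted dose–response curve.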

[4] = target: cAMP and cAMP-inhibited cGMP 3',5'-cyclic phosphodiesterase 10A (Homo sapiens, UniProt Q9Y233); assay: Inhibition of human recombinant PDE10A2 expressed insect sf9 cells by radiometric assay; method in brief: as §1
[5] = target: cGMP-specific 3',5'-cyclic phosphodiesterase (Homo sapiens, UniProt O76074); assay: Inhibition of human recombinant PDE5A expressed insect sf9 cells by radiometric assay; method in brief: as §1
Lung = assay: Drug uptake in Sprague-Dawley rat lung at 1 umol/kg, it administered as micronized powder measured at 24 hrs post dose by electrospray LC-MS analysis; type: ADME, tissue-based; details: in vivo, inhaled_or_intranasal
Method in brief: (§2)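 Sprague-Dawley rats (250−400 g) dosed intratracheally with micronized dry powder blended with coarse lactose, delivered by insufflator under isoflurane anaesthesia. Blood collected in heparinized tubes and spun at 1200g for 15 min. Lung sampled at 0.25, 1, 2, 4, 8, 16 and 24 h, n = 3 per time point.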

[6] = target: cGMP-inhibited 3',5'-cyclic phosphodiesterase 3A (Homo sapiens, UniProt Q14432); assay: Inhibition of human recombinant PDE3A expressed insect sf9 cells by radiometric assay; method in brief: as §1
Plasma [7] = assay: AUClast in Sprague-Dawley rat plasma at 1 umol/kg, it administered as micronized powder measured up to 24 hrs post dose by electrospray LC-MS analysis; type: ADME, cell-free; details: inhaled_or_intranasal; method in brief: as §2
[8] = Metabolic stability in human lung S9 fraction assessed as compound remaining at 1 uM measured after 60 mins in presence of NADPH by LC-MS/MS analysis; type: ADME; details: read-out: Stability
[9] = Tmax in Sprague-Dawley rat lung at 1 umol/kg, it administered as micronized powder measured up to 24 hrs post dose by electrospray LC-MS analysis; type: ADME, tissue-based; details: inhaled or intranasal; method in brief: as §2
[10] = target: High affinity cAMP-specific and IBMX-insensitive 3',5'-cyclic phosphodiesterase 8A (Homo sapiens, UniProt O60658); assay: Inhibition of human recombinant PDE8A1 expressed insect sf9 cells by radiometric assay; method in brief: as §1
[11] = Metabolic stability in human plasma assessed as compound remaining at 1 uM measured after 60 mins in presence of NADPH by LC-MS/MS analysis; type: ADME, cell-free; details: read-out: Stability
[12] = Intrinsic clearance in human hepatocytes assessed per million cells at 1 uM measured after 90 mins by LC-MS/MS analysis; type: ADME, cell-based, Hepatocyte; details: read-out: CLH
Method in brief: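 Compound at 1 μM with hepatocytes (1 million cells/mL) in Leibovitz L-15 at 37 °C, in duplicate. Sampled at 0, 10, 20, 30, 60 and 90 min, quenched with ice-cold acetonitrile, centrifuged, and unchanged compound measured by LC−MS/MS. Included 7-ethoxycoumarin and 7-hydroxycoumarin activity controls and cell-free medium controls.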

[13] = target: High affinity 3',5'-cyclic-AMP phosphodiesterase 7A (Homo sapiens, UniProt Q13946); assay: Inhibition of human recombinant PDE7A expressed insect sf9 cells by radiometric assay; method in brief: as §1
[14] = Half life in Sprague-Dawley rat lung at 1 umol/kg, it administered as micronized powder measured up to 24 hrs post dose by electrospray LC-MS analysis; type: ADME, tissue-based; details: inhaled or intranasal; method in brief: as §2
[15] = target: cGMP-dependent 3',5'-cyclic phosphodiesterase (Homo sapiens, UniProt O00408); assay: Inhibition of human recombinant PDE2A expressed insect sf9 cells by radiometric assay; method in brief: as §1
[16] = Intrinsic clearance in human liver microsomes at 1 uM measured after 60 mins in presence NADPH by LC-MS/MS analysis; type: ADME, microsome; details: read-out: CLH
Method in brief: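 Compound at 1 μM with human liver microsomes (0.8 mg protein/mL) in Dulbecco's buffer pH 7.4, 1 mM NADPH, 37 °C, in duplicate. Sampled at 0, 5, 10, 20, 30 and 60 min, quenched with ice-cold acetonitrile, and unchanged compound measured by LC−MS/MS. No-NADPH controls; midazolam (1 μM) as phase I control.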

[17] = Inhibition of PDE4 in human PBMC assessed as reduction in LPS-induced TNFalpha release after 18 hrs by quantitative ELISA
[18] = Inhibition of PDE4 in human U937 cell lysates assessed as residual cAMP after 2.5 mins by LANCE assay
[19] = target: Dual specificity calcium/calmodulin-dependent 3',5'-cyclic nucleotide phosphodiesterase 1A (Homo sapiens, UniProt P54750); assay: Inhibition of human recombinant PDE1A expressed insect sf9 cells by radiometric assay; method in brief: as §1
Plasma [20] = assay: Tlast in Sprague-Dawley rat plasma at 1 umol/kg, it administered as micronized powder measured up to 24 hrs post dose by electrospray LC-MS analysis; type: ADME, cell-free; details: inhaled_or_intranasal; method in brief: as §2
[21] = MRTlast in Sprague-Dawley rat lung at 1 umol/kg, it administered as micronized powder measured up to 24 hrs post dose by electrospray LC-MS analysis; type: ADME, tissue-based; details: inhaled or intranasal; method in brief: as §2
[22] = Protein binding in human plasma at 5 uM after 5 hrs by LC-MS/MS analysis; type: ADME, cell-free; details: read-out: PPB (converted)
[23] = Tmax in Sprague-Dawley rat plasma at 1 umol/kg, it administered as micronized powder measured up to 24 hrs post dose by electrospray LC-MS analysis; type: ADME, cell-free; details: inhaled or intranasal; method in brief: as §2
[24] = Apparent permeability across apical to basolateral side in human Caco2 cells at 10 uM after 2 hrs by LC-MS/MS analysis; type: ADME, cell-based; details: Caco-2
[25] = MRTlast in Sprague-Dawley rat plasma at 1 umol/kg, it administered as micronized powder measured up to 24 hrs post dose by electrospray LC-MS analysis; type: ADME, cell-free; details: inhaled or intranasal; method in brief: as §2
[26] = Apparent permeability across basolateral to apical side in human Caco2 cells at 10 uM after 2 hrs by LC-MS/MS analysis; type: ADME, cell-based; details: Caco-2

High affinity cAMP-specific and IBMX-insensitive 3',5'-cyclic phosphodiesterase 8A, sequence (O60658 whole entry): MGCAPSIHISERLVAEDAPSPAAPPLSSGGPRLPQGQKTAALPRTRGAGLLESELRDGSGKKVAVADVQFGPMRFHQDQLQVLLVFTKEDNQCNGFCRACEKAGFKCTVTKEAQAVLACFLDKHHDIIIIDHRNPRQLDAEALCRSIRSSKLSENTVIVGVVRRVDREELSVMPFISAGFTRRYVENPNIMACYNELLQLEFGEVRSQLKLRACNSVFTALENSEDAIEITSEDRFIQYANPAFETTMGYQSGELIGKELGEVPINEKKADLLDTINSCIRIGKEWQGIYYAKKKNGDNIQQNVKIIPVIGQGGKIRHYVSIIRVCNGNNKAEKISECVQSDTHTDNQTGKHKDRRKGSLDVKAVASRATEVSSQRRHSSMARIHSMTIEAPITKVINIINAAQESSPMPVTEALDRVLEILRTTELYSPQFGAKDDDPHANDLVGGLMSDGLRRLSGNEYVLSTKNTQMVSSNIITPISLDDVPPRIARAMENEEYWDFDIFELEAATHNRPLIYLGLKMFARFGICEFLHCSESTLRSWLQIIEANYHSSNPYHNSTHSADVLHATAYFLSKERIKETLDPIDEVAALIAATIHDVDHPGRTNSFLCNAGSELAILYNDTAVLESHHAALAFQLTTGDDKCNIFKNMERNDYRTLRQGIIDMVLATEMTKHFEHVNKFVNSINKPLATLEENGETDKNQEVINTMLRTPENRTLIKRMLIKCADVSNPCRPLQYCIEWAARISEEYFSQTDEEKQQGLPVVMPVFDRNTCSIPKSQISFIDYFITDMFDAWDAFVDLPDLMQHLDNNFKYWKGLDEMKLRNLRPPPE
Dual 3',5'-cyclic-AMP and -GMP phosphodiesterase 11A, sequence (Q9HCR9 whole entry): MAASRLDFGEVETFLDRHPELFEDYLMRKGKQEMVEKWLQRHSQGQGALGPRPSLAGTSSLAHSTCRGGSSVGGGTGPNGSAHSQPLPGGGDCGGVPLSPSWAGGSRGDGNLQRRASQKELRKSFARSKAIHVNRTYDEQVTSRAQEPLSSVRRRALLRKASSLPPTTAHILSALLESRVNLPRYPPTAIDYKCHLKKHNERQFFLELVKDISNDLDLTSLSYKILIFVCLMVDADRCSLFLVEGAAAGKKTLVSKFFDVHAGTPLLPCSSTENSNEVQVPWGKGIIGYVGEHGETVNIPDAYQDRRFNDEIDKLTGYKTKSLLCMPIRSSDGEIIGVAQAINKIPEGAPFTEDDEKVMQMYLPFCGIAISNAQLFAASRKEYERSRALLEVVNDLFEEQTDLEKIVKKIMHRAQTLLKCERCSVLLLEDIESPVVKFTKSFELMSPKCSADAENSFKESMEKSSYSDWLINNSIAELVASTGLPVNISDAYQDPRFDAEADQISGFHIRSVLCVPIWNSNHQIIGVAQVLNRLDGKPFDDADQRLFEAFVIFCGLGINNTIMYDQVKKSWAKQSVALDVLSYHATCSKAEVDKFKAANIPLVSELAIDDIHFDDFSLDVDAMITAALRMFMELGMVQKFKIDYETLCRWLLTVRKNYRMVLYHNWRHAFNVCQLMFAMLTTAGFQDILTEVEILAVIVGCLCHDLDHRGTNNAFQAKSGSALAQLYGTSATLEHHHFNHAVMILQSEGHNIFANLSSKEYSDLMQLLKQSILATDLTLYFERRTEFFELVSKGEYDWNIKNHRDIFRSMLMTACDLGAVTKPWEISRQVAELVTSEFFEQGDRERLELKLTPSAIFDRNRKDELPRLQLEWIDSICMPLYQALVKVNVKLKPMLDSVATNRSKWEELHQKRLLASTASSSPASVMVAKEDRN
High affinity 3',5'-cyclic-AMP phosphodiesterase 7A, sequence (Q13946 whole entry): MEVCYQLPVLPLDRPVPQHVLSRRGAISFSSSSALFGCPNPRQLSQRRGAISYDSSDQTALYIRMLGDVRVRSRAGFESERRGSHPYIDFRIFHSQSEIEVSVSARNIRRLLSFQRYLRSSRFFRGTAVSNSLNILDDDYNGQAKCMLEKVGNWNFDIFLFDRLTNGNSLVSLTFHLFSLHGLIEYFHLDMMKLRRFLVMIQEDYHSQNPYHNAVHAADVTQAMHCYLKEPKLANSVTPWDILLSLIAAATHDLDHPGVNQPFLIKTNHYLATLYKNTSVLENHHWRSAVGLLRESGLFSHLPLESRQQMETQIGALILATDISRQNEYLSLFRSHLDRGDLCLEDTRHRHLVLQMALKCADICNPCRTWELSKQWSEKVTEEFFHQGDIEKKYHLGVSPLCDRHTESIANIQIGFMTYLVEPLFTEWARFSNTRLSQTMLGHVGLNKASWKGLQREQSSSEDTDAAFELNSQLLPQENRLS
cGMP-dependent 3',5'-cyclic phosphodiesterase, sequence (O00408 whole entry): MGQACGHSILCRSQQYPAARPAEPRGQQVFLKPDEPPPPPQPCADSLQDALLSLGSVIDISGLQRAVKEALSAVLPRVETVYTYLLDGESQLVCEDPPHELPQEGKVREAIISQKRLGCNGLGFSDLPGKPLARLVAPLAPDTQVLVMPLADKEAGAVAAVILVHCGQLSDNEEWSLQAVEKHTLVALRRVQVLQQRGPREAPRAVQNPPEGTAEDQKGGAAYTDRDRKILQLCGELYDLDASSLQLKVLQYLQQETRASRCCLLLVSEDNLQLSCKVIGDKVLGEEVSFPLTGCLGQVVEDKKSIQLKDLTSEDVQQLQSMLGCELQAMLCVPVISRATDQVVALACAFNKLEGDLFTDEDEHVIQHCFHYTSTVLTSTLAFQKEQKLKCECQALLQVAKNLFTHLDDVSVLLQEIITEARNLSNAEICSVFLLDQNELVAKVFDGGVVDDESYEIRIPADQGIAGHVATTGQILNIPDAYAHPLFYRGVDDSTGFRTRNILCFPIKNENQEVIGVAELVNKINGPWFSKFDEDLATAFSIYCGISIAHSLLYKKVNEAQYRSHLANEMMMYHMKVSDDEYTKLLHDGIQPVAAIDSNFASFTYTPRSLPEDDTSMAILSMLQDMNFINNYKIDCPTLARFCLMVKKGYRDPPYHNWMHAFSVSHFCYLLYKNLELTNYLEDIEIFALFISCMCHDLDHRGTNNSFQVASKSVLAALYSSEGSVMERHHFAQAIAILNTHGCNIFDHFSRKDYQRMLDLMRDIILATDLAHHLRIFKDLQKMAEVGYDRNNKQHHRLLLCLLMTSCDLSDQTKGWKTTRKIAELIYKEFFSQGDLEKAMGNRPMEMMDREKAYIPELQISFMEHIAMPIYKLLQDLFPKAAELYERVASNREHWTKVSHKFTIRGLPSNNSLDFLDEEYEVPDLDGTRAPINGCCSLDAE
cGMP-inhibited 3',5'-cyclic phosphodiesterase 3A, sequence (Q14432 whole entry): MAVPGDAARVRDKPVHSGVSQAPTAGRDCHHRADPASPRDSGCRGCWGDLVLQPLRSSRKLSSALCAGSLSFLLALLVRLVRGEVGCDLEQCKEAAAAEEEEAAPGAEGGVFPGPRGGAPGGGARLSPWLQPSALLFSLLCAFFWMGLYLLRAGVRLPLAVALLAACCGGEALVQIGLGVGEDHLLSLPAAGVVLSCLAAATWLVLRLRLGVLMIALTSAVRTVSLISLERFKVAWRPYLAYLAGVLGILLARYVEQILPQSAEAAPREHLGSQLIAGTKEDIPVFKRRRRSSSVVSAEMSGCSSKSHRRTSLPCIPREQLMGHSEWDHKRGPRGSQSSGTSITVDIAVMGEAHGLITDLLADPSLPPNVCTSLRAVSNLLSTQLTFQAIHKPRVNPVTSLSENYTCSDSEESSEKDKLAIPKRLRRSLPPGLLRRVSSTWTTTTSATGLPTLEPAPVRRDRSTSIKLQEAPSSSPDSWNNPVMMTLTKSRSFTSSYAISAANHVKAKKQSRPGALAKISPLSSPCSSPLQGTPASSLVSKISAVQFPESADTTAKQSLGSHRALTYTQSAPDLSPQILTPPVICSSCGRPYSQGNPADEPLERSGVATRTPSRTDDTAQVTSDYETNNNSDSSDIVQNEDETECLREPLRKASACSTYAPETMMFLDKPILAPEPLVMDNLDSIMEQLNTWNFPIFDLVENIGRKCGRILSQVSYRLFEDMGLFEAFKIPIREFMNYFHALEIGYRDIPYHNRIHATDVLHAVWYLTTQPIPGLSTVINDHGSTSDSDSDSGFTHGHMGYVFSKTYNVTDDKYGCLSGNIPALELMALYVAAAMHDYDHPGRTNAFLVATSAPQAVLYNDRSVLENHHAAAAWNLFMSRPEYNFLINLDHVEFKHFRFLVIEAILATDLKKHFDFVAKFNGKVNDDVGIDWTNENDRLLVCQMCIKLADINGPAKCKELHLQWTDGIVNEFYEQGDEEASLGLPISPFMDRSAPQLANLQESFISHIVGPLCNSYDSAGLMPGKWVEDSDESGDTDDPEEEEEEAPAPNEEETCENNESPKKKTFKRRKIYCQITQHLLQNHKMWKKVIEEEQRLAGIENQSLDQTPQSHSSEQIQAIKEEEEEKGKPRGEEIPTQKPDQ
3',5'-cyclic-AMP phosphodiesterase 4B, sequence (Q07343 whole entry): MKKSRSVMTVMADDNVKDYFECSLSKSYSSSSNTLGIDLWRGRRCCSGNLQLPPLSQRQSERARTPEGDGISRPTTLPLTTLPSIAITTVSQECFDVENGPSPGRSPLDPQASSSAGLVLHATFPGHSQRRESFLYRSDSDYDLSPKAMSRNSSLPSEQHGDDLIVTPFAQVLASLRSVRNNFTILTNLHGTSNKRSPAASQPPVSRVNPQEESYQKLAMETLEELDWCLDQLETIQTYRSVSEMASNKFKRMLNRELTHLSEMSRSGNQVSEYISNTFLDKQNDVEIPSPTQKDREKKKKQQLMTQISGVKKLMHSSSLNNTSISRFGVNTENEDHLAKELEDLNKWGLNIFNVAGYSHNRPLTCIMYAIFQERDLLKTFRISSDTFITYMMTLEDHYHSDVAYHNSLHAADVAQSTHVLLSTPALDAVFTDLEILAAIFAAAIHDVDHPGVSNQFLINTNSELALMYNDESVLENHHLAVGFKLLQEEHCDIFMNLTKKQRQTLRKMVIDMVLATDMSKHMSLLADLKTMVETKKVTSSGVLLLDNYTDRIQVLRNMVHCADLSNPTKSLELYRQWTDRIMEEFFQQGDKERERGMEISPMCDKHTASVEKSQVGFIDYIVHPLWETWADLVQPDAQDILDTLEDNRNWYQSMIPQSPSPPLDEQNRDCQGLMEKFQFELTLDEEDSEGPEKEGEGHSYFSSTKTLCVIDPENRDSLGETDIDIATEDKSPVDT

Row | IC50 [1] | remaining at 1 h, 10 µM [2] | IC50 [3] | IC50 [4] | IC50 [5] | Drug uptake (Lung) | IC50 [6] | AUClast (Plasma [7]) | remaining at 1 h, 1 µM [8] | Tmax [9] | IC50 [10] | remaining at 1 h, 1 µM [11] | hepatocyte CLint at 1 µM [12] | IC50 [13] | half-life [14] | IC50 [15] | microsomal CLint at 1 µM [16] | IC50 [17] | Compound | inhibition (Rattus norvegicus) | ED50 (Rattus norvegicus) | further results
1 | 0.0881 nM | 78% | > 30 µM | 4.03 µM | 13.9 µM | 0.128 nmol/g | > 30 µM | 33.27 pmol·h/g | 71.1% | 0.083 h | 17 µM | 108% | 95.5 µL/min/1e6 cells | 3.46 µM | 5.18 h | > 30 µM | 591 µL/min/mg | 0.032 nM | CN(C)C(=O)c1cccc(S(=O)(=O)N2CCC[C@H]2C(=O)O[C@@H](Cc2c(Cl)c[n+]([O-])cc2Cl)c2ccc(OC(F)F)c(OCC3CC3)c2)c1 (relative stereo) | Dose-dependent effect | 0.1 µmol/kg | IC50 [18]: 0.0378 nM; IC50 [19]: 25.6 µM; Tlast (Plasma [20]): 8 h; MRT last at 24 h [21]: 4.52 h; fraction unbound at 5 h, 5 µM [22]: 0.0035; Tmax [23]: 4.98 min; Papp A→B at 2 h, 10 µM [24]: 0.48 ×10⁻⁶ cm/s; MRT last at 24 h [25]: 1.08 h; Papp B→A at 2 h, 10 µM [26]: 10.2 ×10⁻⁶ cm/s
2 | 0.0278 nM | 51% | > 30 µM | 0.81 µM | 4.61 µM | 0.22 nmol/g | 6.21 µM | 10.38 pmol·h/g | 70.2% | 0.25 h | 3.56 µM | 98% | 82.5 µL/min/1e6 cells | 0.66 µM | 4.39 h | > 30 µM | 287 µL/min/mg | 0.019 nM | CN(C)C(=O)c1cccc(S(=O)(=O)N2CCS[C@H]2C(=O)O[C@@H](Cc2c(Cl)c[n+]([O-])cc2Cl)c2ccc(OC(F)F)c(OCC3CC3)c2)c1 | Dose-dependent effect | 0.04 µmol/kg | IC50 [18]: 0.053 nM; IC50 [19]: 7.4 µM; Tlast (Plasma [20]): 8 h; MRT last at 24 h [21]: 5.56 h; fraction unbound at 5 h, 5 µM [22]: 0.0021; Tmax [23]: 4.98 min; Papp A→B at 2 h, 10 µM [24]: 0.42 ×10⁻⁶ cm/s; MRT last at 24 h [25]: 1.33 h; Papp B→A at 2 h, 10 µM [26]: 3.18 ×10⁻⁶ cm/s

From ChEMBL document CHEMBL4024768, “Discovery and Optimization of Thiazolidinyl and Pyrrolidinyl Derivatives as Inhaled PDE4 Inhibitors for Respiratory Diseases” (J Med Chem, 2017)
